Calls of active or inactive are those of the source. The calls are words filed in the database; no cut-off is given here.
Tests used:
[1] = target: Alpha-2A adrenergic receptor (Homo sapiens) (UniProt P08913); experiment: Displacement of [3H]RX-821002 from human recombinant adrenergic alpha2A expressed in CHO cells assessed as remaining radioligand binding at 10 uM after 60 mins by scintillation counting method relative to control; assay type: cell-based
[2] = target: Beta-1 adrenergic receptor (Homo sapiens) (UniProt P08588); experiment: Displacement of (-)-[3H]CGP-12177 from human recombinant adrenergic beta1 receptor expressed in HEK293 cells assessed as remaining radioligand binding at 10 uM after 60 mins by scintillation counting method relative to control; assay type: cell-based
[3] = target: Substance-P receptor (Homo sapiens) (UniProt P25103); experiment: Displacement of [125I]-Substance P LYS3 from NK1 receptor in human U373MG cells assessed as remaining radioligand binding at 10 uM after 60 mins by scintillation counting method relative to control; assay type: cell-based; conditions: U-373MG ATCC
[4] = target: D(1A) dopamine receptor (Homo sapiens) (UniProt P21728); experiment: Displacement of [3H]SCH-23390 from human recombinant dopamine D1 receptor expressed in CHO cells assessed as remaining radioligand binding at 10 uM after 60 mins by scintillation counting method relative to control; assay type: cell-based
[5] = target: Kappa-type opioid receptor (Rattus norvegicus) (UniProt P34975); experiment: Displacement of [3H]U-69593 from rat recombinant kappa opioid receptor expressed in CHO cells assessed as remaining radioligand binding at 10 uM after 60 mins by scintillation counting method relative to control; assay type: cell-based
[6] = target: T1, Transient receptor potential cation channel subfamily A member 1 (Rattus norvegicus, UniProt Q6RI86); experiment: Antagonist activity at rat TRPA1 expressed in tetracycline-inducible T-REx expression system transfected CHO cells assessed as inhibition of AITC-induced Ca2+ influx preincubated for 2 mins followed by AITC addition measured for 2 mins by Fluo-4 dye based FLIPR assay; assay type: cell-based
[7] = Apparent intrinsic clearance in rat liver microsomes; assay type: ADME; conditions: read-out: CLH(app)
[8] = target: Beta-2 adrenergic receptor (Homo sapiens) (UniProt P07550); experiment: Displacement of (-)-[3H]CGP-12177 from human recombinant adrenergic beta2 receptor expressed in CHO cells assessed as remaining radioligand binding at 10 uM after 120 mins by scintillation counting method relative to control; assay type: cell-based
[9] = target: Substance-K receptor (Homo sapiens) (UniProt P21452); experiment: Displacement of [125I]NKA from human recombinant NK2 receptor expressed in CHO cells assessed as remaining radioligand binding at 10 uM after 60 mins by scintillation counting method relative to control; assay type: cell-based
[10] = target: Melanocortin receptor 4 (Homo sapiens) (UniProt P32245); experiment: Displacement of [125I]NDP-a-MSH from human recombinant MC4 receptor expressed in CHO cells assessed as remaining radioligand binding at 10 uM after 120 mins by scintillation counting method relative to control; assay type: cell-based
[11] = target: T1, Transient receptor potential cation channel subfamily A member 1; experiment: Antagonist activity at rat TRPA1 expressed in tetracycline-inducible T-REx expression system transfected CHO cells assessed as inhibition of AITC-induced 45Ca2+ uptake preincubated for 1 min followed by AITC addition measured after 12 mins; assay type: cell-based
[12] = Clearance in rat at 0.5 mg/kg, iv as single dose; assay type: ADME, organism-based; conditions: in vivo
[13] = tested on: Rattus norvegicus; experiment: Unbound clearance in rat at 0.5 mg/kg, iv as single dose; assay type: ADME, organism-based; conditions: in vivo
Outline: (§1)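 Single intravenous dose of 0.5 mg/kg given to rats, formulated in 100% DMSO.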

[14] = Half life in rat at 0.5 mg/kg, iv administered as single dose; assay type: ADME, organism-based; conditions: in vivo; outline: as §1
[15] = Half life in rat at 30 mg/kg, po; assay type: ADME, organism-based; conditions: in vivo
Outline: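 Rats dosed orally at 30 mg/kg, or 10 mg/kg for one analogue, in 1% Tween 80/2% HPMC/97% water with methanesulfonic acid, pH 2.2.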

[16] = Ratio of fCmax in rat at 30 mg/kg, po to IC50 for rat TRPA1 expressed in tetracycline-inducible T-REx expression system transfected CHO cells by 45Ca2+ uptake assay
[17] = target: Transient receptor potential cation channel subfamily V member 1 (Homo sapiens, UniProt Q8NER1); experiment: Antagonist activity at human TRPV1 expressed in CHO cells assessed as inhibition of capsaicin-induced Ca2+ influx up to 10 uM preincubated for 2.5 mins followed by capsaicin addition measured for 1 min by luminescence assay; assay type: cell-based
[18] = target: Transient receptor potential cation channel subfamily V member 1 (Rattus norvegicus) (UniProt O35433); experiment: Antagonist activity at rat TRPV1 assessed as inhibition of capsaicin-induced Ca2+ influx up to 10 uM preincubated for 2.5 mins followed by capsaicin addition measured for 1 min by luminescence assay
[19] = target: Cytochrome P450 3A4 (Homo sapiens, UniProt P08684); experiment: Inhibition of CYP3A4 in human liver microsomes using midazolam as substrate by LC-MS/MS analysis in presence of NADPH; assay type: ADME
[20] = tested on: Plasma; experiment: Unbound plasma concentration in Harlan Sprague-Dawley rat model of AITC-induced flinching at 10 mg/kg, po at 1 hr; assay type: ADME, organism-based; conditions: in vivo
Outline: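 Rats were given vehicle (2% HPMC/1% Tween-80) or compound orally at 1, 3, 10 or 30 mg/kg. After 1 h, 0.1% AITC was injected into one left ventral hind paw, and nocifensive flinching was recorded over the first minute. Unbound plasma concentration was measured at 1 h, n = 8 per dose. In vivo IC50/IC90 came from the exposure–response relationship across individual animals.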

[21] = Ratio of unbound plasma concentration in Harlan Sprague-Dawley rat model of AITC-induced flinching at 1 mg/kg, po to IC50 for rat TRPA1 expressed in tetracycline-inducible T-REx expression system transfected CHO cells by 45Ca2+ uptake assay; assay type: ADME, organism-based; conditions: in vivo
Outline: (§2)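 Rats dosed orally at 1, 3, 10 or 30 mg/kg in 2% HPMC/1% Tween-80 vehicle. After 1 h, unbound plasma concentration measured (n = 8 per dose), intraplantar AITC (0.1%) given and flinching scored over the first minute. Unbound concentration divided by in vitro rat TRPA1 45Ca2+ IC50.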

[22] = Ratio of unbound plasma concentration in Harlan Sprague-Dawley rat model of AITC-induced flinching at 10 mg/kg, po to IC50 for rat TRPA1 expressed in tetracycline-inducible T-REx expression system transfected CHO cells by 45Ca2+ uptake assay; assay type: ADME, organism-based; conditions: in vivo; outline: as §2
[23] = species on record: Rattus norvegicus; experiment: Displacement of [35S]TBPS from GABA gated chloride channel in rat cerebral cortex assessed as remaining radioligand binding at 10 uM after 120 mins by scintillation counting method relative to control; assay type: tissue-based
[24] = target: C-C chemokine receptor type 2 (Homo sapiens) (UniProt P41597); experiment: Displacement of [125I]MCP-1 from human recombinant CCR2 expressed in HEK293 cells assessed as remaining radioligand binding at 10 uM after 60 mins by scintillation counting method relative to control; assay type: cell-based
[25] = target: 5-hydroxytryptamine receptor 4 (Homo sapiens) (UniProt Q13639); experiment: Displacement of [3H]GR-113808 from human recombinant 5HT4E receptor expressed in CHO cells assessed as remaining radioligand binding at 10 uM after 60 mins by scintillation counting method relative to control; assay type: cell-based
[26] = target: Histamine H2 receptor (Homo sapiens) (UniProt P25021); experiment: Displacement of [125I]APT from human recombinant histamine H2 receptor expressed in CHO cells assessed as remaining radioligand binding at 10 uM after 120 mins by scintillation counting method relative to control; assay type: cell-based

T1 sequence (Q6RI86 whole entry): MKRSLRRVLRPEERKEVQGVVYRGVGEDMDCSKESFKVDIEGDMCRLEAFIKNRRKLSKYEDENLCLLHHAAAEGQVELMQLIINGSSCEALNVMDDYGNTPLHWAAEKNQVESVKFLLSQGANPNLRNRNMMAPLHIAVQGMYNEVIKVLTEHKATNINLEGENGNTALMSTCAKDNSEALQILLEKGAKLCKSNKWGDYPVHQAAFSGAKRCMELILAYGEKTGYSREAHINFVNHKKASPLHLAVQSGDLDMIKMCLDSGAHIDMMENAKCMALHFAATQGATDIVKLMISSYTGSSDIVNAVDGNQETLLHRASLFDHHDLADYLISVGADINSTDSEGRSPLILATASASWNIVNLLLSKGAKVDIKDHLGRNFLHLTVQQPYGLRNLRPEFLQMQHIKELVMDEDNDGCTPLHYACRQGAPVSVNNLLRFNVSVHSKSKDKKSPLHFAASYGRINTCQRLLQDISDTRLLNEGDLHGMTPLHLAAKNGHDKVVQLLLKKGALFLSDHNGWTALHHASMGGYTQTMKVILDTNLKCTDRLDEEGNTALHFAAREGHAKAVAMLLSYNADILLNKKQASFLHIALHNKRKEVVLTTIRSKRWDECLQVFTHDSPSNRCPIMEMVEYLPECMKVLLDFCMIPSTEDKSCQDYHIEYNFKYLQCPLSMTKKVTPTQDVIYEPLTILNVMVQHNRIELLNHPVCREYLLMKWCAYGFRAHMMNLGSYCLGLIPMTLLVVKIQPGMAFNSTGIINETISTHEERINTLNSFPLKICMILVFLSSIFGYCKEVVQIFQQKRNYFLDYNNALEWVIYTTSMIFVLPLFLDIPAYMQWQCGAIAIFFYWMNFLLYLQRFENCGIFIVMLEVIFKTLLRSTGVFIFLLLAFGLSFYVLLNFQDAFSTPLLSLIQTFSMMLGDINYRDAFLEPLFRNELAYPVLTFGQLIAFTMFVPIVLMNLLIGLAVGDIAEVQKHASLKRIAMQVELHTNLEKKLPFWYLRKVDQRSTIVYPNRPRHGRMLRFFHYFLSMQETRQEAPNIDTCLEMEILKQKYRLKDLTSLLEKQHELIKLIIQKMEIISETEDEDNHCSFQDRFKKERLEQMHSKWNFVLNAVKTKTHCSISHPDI
Sequence of Substance-K receptor (Homo sapiens) (P21452 whole entry): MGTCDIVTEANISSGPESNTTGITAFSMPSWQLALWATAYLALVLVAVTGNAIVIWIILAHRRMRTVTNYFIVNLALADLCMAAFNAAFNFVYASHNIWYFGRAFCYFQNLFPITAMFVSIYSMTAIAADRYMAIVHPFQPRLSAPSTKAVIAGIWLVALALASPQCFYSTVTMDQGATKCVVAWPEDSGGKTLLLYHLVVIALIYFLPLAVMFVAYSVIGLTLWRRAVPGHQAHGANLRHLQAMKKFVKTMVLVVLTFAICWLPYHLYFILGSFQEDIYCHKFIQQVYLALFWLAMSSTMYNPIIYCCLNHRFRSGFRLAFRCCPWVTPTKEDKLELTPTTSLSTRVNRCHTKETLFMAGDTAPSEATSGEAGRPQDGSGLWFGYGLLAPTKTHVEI
Sequence of Transient receptor potential cation channel subfamily V member 1 (Rattus norvegicus) (O35433 whole entry): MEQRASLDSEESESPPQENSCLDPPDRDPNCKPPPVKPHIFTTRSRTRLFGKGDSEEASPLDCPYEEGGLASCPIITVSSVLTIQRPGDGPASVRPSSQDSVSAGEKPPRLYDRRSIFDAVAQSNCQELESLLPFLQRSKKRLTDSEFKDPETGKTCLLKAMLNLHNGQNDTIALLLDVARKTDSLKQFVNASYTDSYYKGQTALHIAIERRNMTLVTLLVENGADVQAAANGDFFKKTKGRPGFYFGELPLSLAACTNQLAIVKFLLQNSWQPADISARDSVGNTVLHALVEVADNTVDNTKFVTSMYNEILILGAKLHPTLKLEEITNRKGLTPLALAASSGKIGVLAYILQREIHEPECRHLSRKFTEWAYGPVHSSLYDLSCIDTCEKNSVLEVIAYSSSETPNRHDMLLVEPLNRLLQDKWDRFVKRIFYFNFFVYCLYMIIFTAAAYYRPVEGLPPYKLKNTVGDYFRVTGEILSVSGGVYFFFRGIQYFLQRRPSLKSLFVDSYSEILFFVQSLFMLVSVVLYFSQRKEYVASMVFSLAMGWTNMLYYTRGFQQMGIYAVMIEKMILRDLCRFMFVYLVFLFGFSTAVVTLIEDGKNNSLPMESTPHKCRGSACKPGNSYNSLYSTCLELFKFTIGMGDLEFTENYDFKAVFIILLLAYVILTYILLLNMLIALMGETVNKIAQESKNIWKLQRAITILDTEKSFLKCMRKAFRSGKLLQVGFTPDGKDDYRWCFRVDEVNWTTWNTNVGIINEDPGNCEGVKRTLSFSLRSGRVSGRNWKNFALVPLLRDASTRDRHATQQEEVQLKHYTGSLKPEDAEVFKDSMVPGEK
Sequence of D(1A) dopamine receptor (Homo sapiens) (P21728 whole entry): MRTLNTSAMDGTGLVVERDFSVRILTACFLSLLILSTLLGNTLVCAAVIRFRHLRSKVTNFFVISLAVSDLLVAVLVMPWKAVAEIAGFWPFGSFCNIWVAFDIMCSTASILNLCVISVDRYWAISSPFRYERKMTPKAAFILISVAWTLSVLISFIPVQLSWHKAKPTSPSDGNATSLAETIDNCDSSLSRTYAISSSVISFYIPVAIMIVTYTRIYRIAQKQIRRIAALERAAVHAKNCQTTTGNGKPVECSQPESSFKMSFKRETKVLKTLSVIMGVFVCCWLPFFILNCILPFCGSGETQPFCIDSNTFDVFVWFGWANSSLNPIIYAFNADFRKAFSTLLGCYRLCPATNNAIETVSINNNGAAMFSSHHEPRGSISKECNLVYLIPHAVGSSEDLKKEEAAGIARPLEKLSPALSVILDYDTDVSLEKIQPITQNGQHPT
Sequence of Kappa-type opioid receptor (Rattus norvegicus) (P34975 whole entry): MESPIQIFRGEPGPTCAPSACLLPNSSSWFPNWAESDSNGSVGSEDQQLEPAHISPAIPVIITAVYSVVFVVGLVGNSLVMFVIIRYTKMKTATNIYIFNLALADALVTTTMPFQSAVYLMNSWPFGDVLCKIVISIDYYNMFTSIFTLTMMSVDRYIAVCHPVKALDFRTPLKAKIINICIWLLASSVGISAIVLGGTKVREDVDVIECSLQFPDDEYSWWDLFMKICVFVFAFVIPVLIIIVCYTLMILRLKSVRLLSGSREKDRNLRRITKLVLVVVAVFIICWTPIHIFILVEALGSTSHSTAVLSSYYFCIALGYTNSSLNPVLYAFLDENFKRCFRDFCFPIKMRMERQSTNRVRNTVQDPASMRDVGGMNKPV
Sequence of Alpha-2A adrenergic receptor (Homo sapiens) (P08913 whole entry): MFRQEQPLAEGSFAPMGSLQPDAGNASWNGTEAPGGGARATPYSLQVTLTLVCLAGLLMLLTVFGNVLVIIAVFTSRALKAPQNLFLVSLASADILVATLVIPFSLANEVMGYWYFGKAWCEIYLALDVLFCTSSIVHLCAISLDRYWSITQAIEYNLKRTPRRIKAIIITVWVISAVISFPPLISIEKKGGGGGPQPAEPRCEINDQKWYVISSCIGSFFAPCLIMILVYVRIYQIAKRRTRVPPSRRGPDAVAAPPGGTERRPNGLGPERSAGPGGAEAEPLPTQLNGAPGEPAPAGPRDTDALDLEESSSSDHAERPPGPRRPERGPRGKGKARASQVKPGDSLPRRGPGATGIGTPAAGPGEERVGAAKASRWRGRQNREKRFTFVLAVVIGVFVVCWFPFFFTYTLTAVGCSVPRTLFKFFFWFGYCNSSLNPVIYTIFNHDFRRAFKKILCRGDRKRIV
Sequence of Substance-P receptor (Homo sapiens) (P25103 whole entry): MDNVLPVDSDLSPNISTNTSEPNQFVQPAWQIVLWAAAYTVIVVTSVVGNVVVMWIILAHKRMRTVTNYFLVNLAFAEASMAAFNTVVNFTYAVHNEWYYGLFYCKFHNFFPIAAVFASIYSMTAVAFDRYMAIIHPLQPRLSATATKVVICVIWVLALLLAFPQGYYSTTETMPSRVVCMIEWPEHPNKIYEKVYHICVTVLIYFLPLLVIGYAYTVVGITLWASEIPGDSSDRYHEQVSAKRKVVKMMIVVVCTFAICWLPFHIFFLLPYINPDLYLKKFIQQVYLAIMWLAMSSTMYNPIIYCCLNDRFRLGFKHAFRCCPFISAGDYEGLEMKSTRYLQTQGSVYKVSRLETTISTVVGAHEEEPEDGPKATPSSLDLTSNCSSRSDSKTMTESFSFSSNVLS
Sequence of Beta-1 adrenergic receptor (Homo sapiens) (P08588 whole entry, looked up): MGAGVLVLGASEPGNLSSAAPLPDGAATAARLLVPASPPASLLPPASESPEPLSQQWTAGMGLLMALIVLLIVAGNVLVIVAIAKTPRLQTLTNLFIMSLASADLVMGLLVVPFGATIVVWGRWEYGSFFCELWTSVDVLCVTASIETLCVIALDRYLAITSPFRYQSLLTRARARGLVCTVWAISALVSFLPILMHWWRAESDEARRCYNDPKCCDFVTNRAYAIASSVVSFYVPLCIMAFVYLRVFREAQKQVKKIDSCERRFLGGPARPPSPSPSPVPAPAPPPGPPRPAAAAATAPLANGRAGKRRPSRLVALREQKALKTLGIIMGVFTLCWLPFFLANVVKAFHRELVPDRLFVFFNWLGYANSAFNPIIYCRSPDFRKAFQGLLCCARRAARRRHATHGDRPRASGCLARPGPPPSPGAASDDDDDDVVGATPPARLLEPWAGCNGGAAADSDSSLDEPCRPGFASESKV
Sequence of Beta-2 adrenergic receptor (Homo sapiens) (P07550 whole entry, looked up): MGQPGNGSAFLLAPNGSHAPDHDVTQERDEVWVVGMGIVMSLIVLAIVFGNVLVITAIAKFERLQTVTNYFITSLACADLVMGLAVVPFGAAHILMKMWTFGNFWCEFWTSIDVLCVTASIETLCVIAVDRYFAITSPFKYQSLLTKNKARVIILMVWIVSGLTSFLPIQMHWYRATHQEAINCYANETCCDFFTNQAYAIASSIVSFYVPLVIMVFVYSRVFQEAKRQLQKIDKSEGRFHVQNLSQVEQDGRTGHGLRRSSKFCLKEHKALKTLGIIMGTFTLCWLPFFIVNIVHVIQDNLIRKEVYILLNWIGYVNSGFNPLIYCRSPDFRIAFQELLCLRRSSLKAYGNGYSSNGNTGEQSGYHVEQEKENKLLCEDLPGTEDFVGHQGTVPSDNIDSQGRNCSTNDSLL

**Q.** Which Activity [1] does the source give for `Cn1cnc2ncn(Cc3nc(CCc4ccc(Cl)cc4)no3)c(=O)c21` here?
**A.** > 77%

**Q.** And the Activity [2]?
**A.** > 77%

**Q.** What about the Activity [3] of the same compound?
**A.** > 77%

**Q.** What about the Activity [4] of the same compound?
**A.** > 77%

**Q.** What about the Activity [5] of the same compound?
**A.** > 77%

**Q.** And the IC50 [6]?
**A.** 20 nM

**Q.** And the microsomal CLint [7]?
**A.** 41 µL/min/mg

**Q.** And the Activity [8]?
**A.** > 77%

**Q.** And the Activity [9]?
**A.** > 77%

**Q.** And the Activity [10]?
**A.** > 77%

**Q.** What about the IC50 [11] of the same compound?
**A.** 71 nM

**Q.** What about the clearance [12] of the same compound?
**A.** 41.7 mL/min/kg

**Q.** And the CL free [13]?
**A.** 9 L/h/kg

**Q.** And the half-life [14]?
**A.** 36 min

**Q.** What about the half-life [15] of the same compound?
**A.** 168 min

**Q.** What about the Ratio [16] of the same compound?
**A.** 31

**Q.** What about the inhibition [17] of the same compound?
**A.** inactive

**Q.** And the inhibition [18]?
**A.** inactive

**Q.** What about the IC50 [19] of the same compound?
**A.** > 27 µM

**Q.** What about the “Cp(f)” value [20] of the same compound?
**A.** 0.58 µM

**Q.** And the Ratio [21]?
**A.** 0.72

**Q.** And the Ratio [22]?
**A.** 8.2

**Q.** And the Activity [23]?
**A.** > 77%

**Q.** What about the Activity [24] of the same compound?
**A.** > 77%

**Q.** What about the Activity [25] of the same compound?
**A.** > 77%

**Q.** And the Activity [26]?
**A.** > 77%

Source: ChEMBL document CHEMBL3784976 (J Med Chem, 2016)
